Test results published in ChEMBL document CHEMBL1142352, “Chemical resolution of +/- -calanolide A, +/- -cordatolide A and their 11-demethyl analogues” (Bioorg Med Chem Lett, 2008).
Converted amounts (≈) assume the structure as drawn.

How the values were obtained:
Vero [1] = assay: Cytotoxicity against african green monkey Vero cells at 10 uM; type: cell-based; settings: chlorocebus sabaeus
Summary of the method: (§1)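 Microtiter cytotoxicity assay run in parallel on Vero and TZM CD4+ CCR5+ cells. Serially diluted drug was applied, and viability was measured with a commercial cell viability assay. Values are reported as percent reduction in cell viability.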

Vero [2] = assay: Cytotoxicity against african green monkey Vero cells at 1.0 uM; type: cell-based; settings: chlorocebus sabaeus; summary of the method: as §1
[3] = system: Human immunodeficiency virus 1; assay: Antiviral activity against HIV1 at 10 uM by luciferase assay; type: functional; settings: for inhibition at 10 µM: Human immunodeficiency virus 1
Summary of the method: (§2)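 Pseudotyped HIV-1 assay: drug was serially diluted from 10 µM down to 0.1 nM and tested against 100 TCID50 of HIV ADA infecting TZM CD4+ CCR5+ cells. Infection was read on day 3 post-infection as reporter luciferase activity using a commercial kit, and results are given as percent inhibition. Controls were infected cells without drug, a pseudovirus with a non-specific envelope, and an RT inhibitor.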

[4] = system: Human immunodeficiency virus 1; assay: Antiviral activity against HIV1 at 1.0 uM by luciferase assay; type: functional; settings: for inhibition at 1 µM: Human immunodeficiency virus 1; summary of the method: as §2
[5] = system: Mycobacterium tuberculosis; assay: Antimicrobial activity against Mycobacterium tuberculosis; type: functional

Row | Compound | Activity (Vero [1]) [%] | Activity (Vero [2]) [%] | inhibition at 10 µM [3] [%] | inhibition at 1 µM [4] [%] | MIC [5] [µg/mL] | Inhibition [3] [%] | Inhibition [4] [%]
1 | Cc1cc(=O)oc2c3c(c4c(c12)OC(C)(C)C=C4)O[C@@H](C)C[C@H]3O [(-)-11-DEMETHYL CORDATOLIDE A] | 0 | 0 | 0 | 0 |  |  | 
2 | Cc1cc(=O)oc2c3c(c4c(c12)OC(C)(C)C=C4)O[C@@H](C)[C@H](C)[C@H]3O [(-)-CORDATOLIDE A] | 0 | 0 | 0 | 0 |  |  | 
3 | CCCc1cc(=O)oc2c3c(c4c(c12)OC(C)(C)C=C4)O[C@H](C)[C@@H](C)[C@@H]3O [CALANOLIDE A] | 6 | 1 |  | 86 | 3.13 (≈ 8.45 µM) | 98 | 
4 | CCCc1cc(=O)oc2c3c(c4c(c12)OC(C)(C)C=C4)O[C@@H](C)C[C@H]3O [(-)-11-DEMETHYL CALANOLIDE A] | 0 | 0 | 0 | 0 |  |  | 
5 | CCCc1cc(=O)oc2c3c(c4c(c12)OC(C)(C)C=C4)O[C@H](C)C[C@@H]3O [(+)-11-DEMETHYL CALANOLIDE A] | 54 | 0 | 98 | 75 |  |  | 
6 | CCCc1cc(=O)oc2c3c(c4c(c12)OC(C)(C)C=C4)O[C@H](C)[C@@H](C)[C@@H]3O (racemic) [CALANOLIDE A] | 0 | 0 | 97 |  |  |  | 81
7 | Cc1cc(=O)oc2c3c(c4c(c12)OC(C)(C)C=C4)O[C@H](C)[C@@H](C)[C@@H]3O [(+)-CORDATOLIDE A] | 0 | 0 | 85 | 44 |  |  | 
8 | CCCc1cc(=O)oc2c3c(c4c(c12)OC(C)(C)C=C4)O[C@@H](C)[C@H](C)[C@H]3O [(-)-CALANOLIDE A] | 0 | 0 | 97 | 67 |  |  | 
9 | Cc1cc(=O)oc2c3c(c4c(c12)OC(C)(C)C=C4)O[C@H](C)C[C@@H]3O [(+)-11-DEMETHYL CORDATOLIDE A] | 0 | 0 | 0 | 0 |  |  | 
